Screening results deposited in PubChem BioAssay by several laboratories.
GalR3 antag = antagonists of human GalR3; O60755; HEK293 GalR3-CNG cAMP membrane potential fluorescence; galR3 body fused to GalR1 C-terminus; inhibition, % at 3 µM; 0.44% of 360,000 active;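 active = inhibition above the screen-wide average plus 3 SD, cut at about 13% in these data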;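 note: forskolin and galanin both at EC90 stimulate the cells; cAMP rise reported by CNG channel membrane potential dye signal; 0% = forskolin plus galanin with DMSO and 100% = forskolin alone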
Target sequence (O60755 1-299 limits assumed): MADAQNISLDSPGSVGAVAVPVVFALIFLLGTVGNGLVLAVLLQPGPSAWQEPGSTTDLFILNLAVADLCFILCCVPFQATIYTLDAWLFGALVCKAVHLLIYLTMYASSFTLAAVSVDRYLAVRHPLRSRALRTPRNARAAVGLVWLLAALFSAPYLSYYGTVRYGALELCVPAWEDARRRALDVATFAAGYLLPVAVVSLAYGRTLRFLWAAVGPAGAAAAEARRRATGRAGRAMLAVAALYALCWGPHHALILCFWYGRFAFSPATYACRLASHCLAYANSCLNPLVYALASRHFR
NR2E3 ag-1 = activates human photoreceptor nuclear receptor NR2E3; Q9Y5X4; GST-NR2E3/biotin-RetCOR TR-FRET, 1536-well; inhibition of corepressor binding, % at 4.78 µM; 0.12% of 320,000 active;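 active = percent inhibition above the cutoff of mean plus 3 SD of all tested compounds, set per screening campaign, cut at about 20% in these data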;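 note: 0% = DMSO wells and 100% = biotin wells as full block of FRET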
Target sequence (Q9Y5X4 whole entry, looked up): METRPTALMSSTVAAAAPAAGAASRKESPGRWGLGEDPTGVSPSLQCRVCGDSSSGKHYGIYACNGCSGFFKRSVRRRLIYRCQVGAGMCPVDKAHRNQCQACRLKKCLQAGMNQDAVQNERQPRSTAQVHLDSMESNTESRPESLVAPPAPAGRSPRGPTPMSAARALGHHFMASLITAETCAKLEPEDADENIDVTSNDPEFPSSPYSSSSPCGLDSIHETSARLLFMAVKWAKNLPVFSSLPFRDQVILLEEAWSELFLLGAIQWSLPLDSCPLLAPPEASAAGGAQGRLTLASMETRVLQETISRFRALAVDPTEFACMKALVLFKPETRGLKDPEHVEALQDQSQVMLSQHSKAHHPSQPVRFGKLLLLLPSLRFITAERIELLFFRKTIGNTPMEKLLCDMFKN
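Material: NR2E3–RetCOR corepressor complex | Quantity: 1.35 nM GST-tagged NR2E3 final | Schedule: 5 h at 4 °C | Replication: Singlicate compound wells | Reagent: RetCOR corepressor, biotinylated, 7 nM | Controls: Biotin wells as high control, 0.6% DMSO wells as low control | Signal: TR-FRET, Eu(K)-anti-GST donor, streptavidin-D2 acceptor, ex 340, em 617/671 nm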
CHT block = inhibits the human high affinity choline transporter. Q9GZV3. CHT-expressing cells, membrane potential dye, choline response; hits give low values. B-score at 10 µM. 0.86% of 310,000 active. AID 488975;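 active = B-score over 3 SD under the library average, and starting fluorescence ratio not unusually high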;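 note: choline stimulus applied at its EC90 after an EC20 pre-addition; B-score computed on integrated fluorescence ratio after choline addition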
CHT allo act = allosterically activates the human high affinity choline transporter; Q9GZV3; CHT-expressing cells, membrane potential dye, choline EC20; hits give high values; LV-AA mutant CHT in HEK293 cells; B-score at 10 µM; 0.49% of 310,000 active; AID 488977;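 active = initial fluorescence not abnormally high and integrated response B-score, plate-corrected, over 3 SD above library mean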
NR2F2 inh = inhibitors of human COUP-TFII (NR2F2) | inhibition, % at 8.6 µM | HEK293T NGFI-A luciferase reporter, luminescence | P24468 | 0.7% of 370,000 active;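 active = inhibition above a per-plate cutoff, mean inhibition of test wells between control levels plus 3 SD, cut at about 38% in these data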;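 note: cells cotransfected with COUP-TFII expression vector driving the NGFI-A reporter; 0% = median of COUP-TF2 test wells and 100% = reporter-only cells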
NR2E3 ag-2 = agonists of human NR2E3 nuclear receptor; CHO-S Gal4-NCOR/VP16-NR2E3 two-hybrid, luciferase; inhibition of corepressor binding, % at 3.98 µM; 0.35% of 360,000 active; AID 602229;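 active = inhibition above the mean of all tested compounds plus 3 SD, cut at about 70% in these data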;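 note: 0% = DMSO with NR2E3 transfected cells and 100% = cells lacking NR2E3 construct; higher means lower luciferase signal from less NR2E3 corepressor binding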
CHT act confirm = human CHT activation, confirmatory screen | CHT-expressing cells, membrane potential dye fluorescence (FDSS); % of choline EC20–EC90 response window; HEK293 expressing CHT LV-AA mutant; choline added at its EC20 | activation, % at 10 µM | AID 504833 | shares compounds with CHT allo act | 91% of 2,500 active;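 active = primary screen active, with duplicate mean activation above negative control mean plus 3 SD, cut at about 11% in these data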
HEK293 MP dye = counter-screen for CHT activators: effect in parental HEK293 cells | shares compounds with CHT allo act | membrane potential dye fluorescence (FDSS); measured after EC20 choline addition | ratio readout change at 10 µM, hits read low | 62% of 2,500 active | AID 623908;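 active = duplicate-averaged ratio beyond 3 SD from buffer wells, up or down, though filed actives are nearly all decreases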
NR2E3 ag conf = NR2E3 agonism confirmed in two-hybrid assay; shares compounds with NR2E3 ag-2; CHO-S mammalian two-hybrid NR2E3-NCOR, luciferase luminescence; inhibition, % at 3.98 µM; 51% of 2,300 active; AID 624378;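 active = average inhibition above a cutoff equal to the mean inhibition of all tested compounds plus one SD, cut at about 70% in these data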;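 note: 0% = DMSO in NR2E3 cells and 100% = DMSO in cells lacking NR2E3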
GAL4-VP16 luc = counter-screen for NR2E3 agonists: GAL4-VP16 reporter inhibitors | shares compounds with NR2E3 ag-2 | CHO-S GAL4-VP16 luciferase reporter, luminescence | inhibition, % at 3.98 µM | 29% of 2,300 active | AID 624379;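 active = mean inhibition above a cutoff equal to the average over all tested compounds plus one standard deviation, cut at about 70% in these data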;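 note: luciferase from a UAS reporter driven by GAL4-VP16 transactivation; 0% = DMSO with VP16-transfected cells and 100% = DMSO with cells lacking VP16; higher means less reporter light so more repression of VP16 activity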
Gal4-VP16 ctr = inhibits VP16 reporter, flagging COUP-TFII antagonist hits; shares compounds with NR2F2 inh; HEK293 Gal4-VP16 luciferase reporter, luminescence; inhibition, % at 8.5 µM; 25% of 2,500 active; AID 687007; in the data active = inhibition above about 13%
NR2F2 inh conf = confirmation of human COUP-TFII (NR2F2) inhibitors. shares compounds with NR2F2 inh. inhibition, % at 8.5 µM. 45% of 2,500 active. HEK293 NGFI-A luciferase reporter, luminescence;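 active = mean inhibition over three repeats above a set limit taken from the earlier primary screen, cut at about 38% in these data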;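 note: 100% = cells given the luciferase reporter alone without the COUP-TF2 vector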
An asterisk follows results filed as active. Rows were chosen to be rich in hits. Some 2.3% of all compounds tested hit in one or more screens of this group.

Screening Cc1cccc(NS(=O)(=O)c2ccc(C3CCCCC3)cc2)c1 returned GalR3 antag -8, NR2E3 ag-1 3, CHT block inactive, CHT allo act inactive, NR2F2 inh 31, NR2E3 ag-2 70*, NR2E3 ag conf 93* and GAL4-VP16 luc 79*.
O=C(NC1CCCCN(Cc2cccc(Cl)c2)C1=O)c1ccccn1 (stereo not given) was read as NR2F2 inh -16.
CC(C)(C)OC(=O)NCCCc1ccc2c(c1)[C@]1(CCC[C@@H](OCc3ccccc3)[C@@H]1NC(=O)CCc1ccccc1)C(=O)N2Cc1ccccc1 was read as NR2F2 inh -8.
Screening Cc1ccc(NC(=O)CSc2nc3ccccc3c(=O)[nH]2)cc1[N+](=O)[O-] returned GalR3 antag 3, NR2F2 inh -1, NR2E3 ag-2 56, NR2E3 ag conf 46 and GAL4-VP16 luc 60.
`NC(=O)c1ccc(O)c2ncccc12` gave NR2F2 inh -9.
Screening Fc1ccccc1CNc1ncnc2sccc12 returned GalR3 antag -10, NR2E3 ag-1 1, CHT block inactive, CHT allo act inactive, NR2F2 inh 48*, NR2E3 ag-2 100*, NR2E3 ag conf 88*, GAL4-VP16 luc 71*, Gal4-VP16 ctr 10 and NR2F2 inh conf 41*.
`Cc1ccc(OCCN2CCC2(C)C(=O)NCc2ccc(C(F)(F)F)cc2)cc1` (stereo not given) gave GalR3 antag -9, NR2F2 inh 6, NR2E3 ag-2 53, NR2E3 ag conf -2 and GAL4-VP16 luc -3.
For O=C(COC(=O)c1ccc(Sc2ncn[nH]2)c([N+](=O)[O-])c1)Nc1ccc(Cl)c(Cl)c1 the results were NR2F2 inh -14.
`CC(NCc1cc(Br)ccc1OCC(=O)NCc1ccccc1)c1ccccc1` (stereo not given) gave GalR3 antag -6, NR2E3 ag-1 0, CHT block inactive, CHT allo act inactive, NR2F2 inh -4, NR2E3 ag-2 -1, CHT act confirm -2 and HEK293 MP dye inactive.
Screening Cn1cc(SCC(=O)Nc2nc3ccccc3s2)c2ccccc21 returned GalR3 antag -3, NR2E3 ag-1 -3, CHT block inactive, CHT allo act inactive, NR2F2 inh -21, NR2E3 ag-2 48, NR2E3 ag conf 69 and GAL4-VP16 luc -1.
`COc1ccc(/C=C/c2cc(C(F)(F)F)[nH]c(=O)n2)cc1OC` gave GalR3 antag 1, NR2E3 ag-1 4, CHT block inactive, CHT allo act inactive, NR2F2 inh 9, NR2E3 ag-2 53, NR2E3 ag conf 64 and GAL4-VP16 luc -3.
Screening COc1ccc(Nc2ccnc3ccccc23)cc1 returned GalR3 antag 2, NR2E3 ag-1 -1, CHT block inactive, CHT allo act 6.6*, NR2F2 inh 40*, NR2E3 ag-2 -42, CHT act confirm 28*, HEK293 MP dye -55*, Gal4-VP16 ctr -10 and NR2F2 inh conf 13.
`Cc1ccc(S(=O)(=O)N2CCC(c3nc4ccccc4o3)CC2)s1` gave NR2F2 inh -21.
`Cc1cc(NCc2ccccn2)nc2ccccc12` gave GalR3 antag -6, NR2E3 ag-1 2, CHT block inactive, CHT allo act inactive, NR2F2 inh 3 and NR2E3 ag-2 12.
For Cc1ccc(CSc2nnc(-c3n[nH]c4c3CCC4)n2N)cc1 the results were NR2F2 inh 4.
Screening COC(=O)[C@]12C[C@H](CC(=O)NCC34CC5CC(CC(C5)C3)C4)C(=O)N(Cc3ccco3)C1=C[C@H](C(C)(C)C)O[C@@H]2C returned NR2F2 inh 1.
Screening Cc1cc(=O)n(Cc2ccccc2)c(O)c1C#N returned GalR3 antag -8, NR2E3 ag-1 2, CHT block inactive, CHT allo act inactive, NR2F2 inh -14 and NR2E3 ag-2 8.
Screening C=C(C(=O)c1ccccc1)C(C)C(=C)C(=O)c1ccccc1 returned GalR3 antag -1, NR2E3 ag-1 3, CHT block inactive, CHT allo act inactive, NR2F2 inh 58*, NR2E3 ag-2 69, NR2E3 ag conf 79*, GAL4-VP16 luc 27, Gal4-VP16 ctr 47* and NR2F2 inh conf 87*.
`O=c1c2ccccc2nc2n1C(CSCc1ccc(Cl)cc1)CS2` (stereo not given) gave GalR3 antag -4, NR2E3 ag-1 -4, CHT block inactive, CHT allo act 8.2*, NR2F2 inh 42*, NR2E3 ag-2 6, CHT act confirm 11*, HEK293 MP dye inactive, Gal4-VP16 ctr 2 and NR2F2 inh conf 14.
CCCCCn1nnnc1C1(C)CCCCC(=O)N1Cc1ccco1 (stereo not given) was read as NR2F2 inh 19.
For COc1ccc(NC(=O)/C(Cl)=C(/Cl)S(=O)(=O)Cc2ccccc2)cn1 the results were GalR3 antag -4, NR2F2 inh 66*, NR2E3 ag-2 83*, NR2E3 ag conf 98*, GAL4-VP16 luc 27, Gal4-VP16 ctr 39* and NR2F2 inh conf 59*.
`CCCCn1c2c(c(=N)c3c1CCC3)CCC2` gave GalR3 antag -5, NR2E3 ag-1 1, CHT block inactive, CHT allo act 7.4*, NR2F2 inh 47*, NR2E3 ag-2 6, CHT act confirm 35*, HEK293 MP dye -52*, Gal4-VP16 ctr 11 and NR2F2 inh conf 39*.
